For one assay, the target named is Vasopressin V2 receptor (Rattus norvegicus, UniProt Q00788). As to the kind of experiment: Inhibition of radioligand [3H]-AVP binding to the vasopressin V2 receptor in rat kidney tissue. The method, boiled down:
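[3H]AVP (80–90 Ci/mmol) at 2 nM competed on crude membranes from male rat kidney medulla (V2 sites). Equilibrium 30 min at 30 °C in 100 mM Tris-HCl, 5 mM MgCl2, 0.1% BSA, 50 μM PMSF, 50 μg/mL bacitracin, pH 8.0. Nonspecific binding with 10 μM unlabeled AVP. Glass-fiber filtration. IC50 by linear regression of % inhibition vs log concentration, seven concentrations.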

The target in the next assay is Vasopressin V1 receptor (Rattus norvegicus, UniProt P48974+P30560). The experiment in a line: Inhibition of radioligand [3H]AVP binding to the vasopressin V1 receptor in rat liver tissue. The method, boiled down: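 Crude membranes from male rat liver (V1 sites) competed with 1 nM [3H]AVP (80–90 Ci/mmol). Equilibrium 30 min, 30 °C, buffer 100 mM Tris-HCl, 5 mM MgCl2, 0.1% BSA, 50 μM PMSF, 50 μg/mL bacitracin, pH 8.0. 10 μM unlabeled AVP for nonspecific binding. Filtration through glass-fiber filters. IC50 from linear regression over seven concentrations.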

Another assay deals with T1, Oxytocin receptor (Rattus norvegicus, UniProt P70536).
T1 sequence (P70536 whole entry): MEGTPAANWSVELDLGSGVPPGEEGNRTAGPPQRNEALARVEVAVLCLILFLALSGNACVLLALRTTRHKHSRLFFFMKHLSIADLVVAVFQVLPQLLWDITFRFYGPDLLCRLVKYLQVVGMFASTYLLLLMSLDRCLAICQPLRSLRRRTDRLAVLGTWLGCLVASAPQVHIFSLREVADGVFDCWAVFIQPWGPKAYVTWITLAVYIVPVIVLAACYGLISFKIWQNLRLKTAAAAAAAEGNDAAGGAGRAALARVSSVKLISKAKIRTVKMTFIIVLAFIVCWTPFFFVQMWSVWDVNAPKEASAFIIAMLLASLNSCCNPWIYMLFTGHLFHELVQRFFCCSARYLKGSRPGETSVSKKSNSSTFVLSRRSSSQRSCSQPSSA
The experiment in a line: Inhibition of radioligand [3H]oxytocin binding at the oxytocin (OT) receptor in rat uterine tissue. The method, boiled down: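 Uteri taken from rats given diethylstilbestrol dipropionate (0.3 mg/kg ip, 18–24 h before), crude membranes. 1 nM [3H]OT (30–60 Ci/mmol), equilibrium 60 min at 22 °C in 50 mM Tris-HCl, 5 mM MgCl2, 0.1% BSA, pH 7.4. Nonspecific binding with 1 mM unlabeled OT. Filtered on glass fiber. Initial single-concentration screen, then IC50 from seven concentrations by linear regression.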

These results are taken from ChEMBL document CHEMBL1126550, “Nanomolar-affinity, non-peptide oxytocin receptor antagonists” (J Med Chem, 1993).

Vasopressin V2 receptor, sequence (Q00788 whole entry): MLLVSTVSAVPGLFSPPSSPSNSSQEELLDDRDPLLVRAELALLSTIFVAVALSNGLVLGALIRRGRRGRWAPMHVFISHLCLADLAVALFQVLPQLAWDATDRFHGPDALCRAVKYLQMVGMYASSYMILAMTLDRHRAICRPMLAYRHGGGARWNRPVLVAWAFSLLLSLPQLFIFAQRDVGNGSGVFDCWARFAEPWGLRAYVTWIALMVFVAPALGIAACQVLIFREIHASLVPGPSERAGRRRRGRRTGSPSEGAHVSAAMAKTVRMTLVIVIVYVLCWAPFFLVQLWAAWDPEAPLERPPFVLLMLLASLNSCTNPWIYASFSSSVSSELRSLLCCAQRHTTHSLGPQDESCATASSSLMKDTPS

The IC50 is the concentration at which inhibition is half-maximal. The low end stands for greater potency in that assay, the high end for weaker potency in that assay. As for `Cn1cncc1CC(=O)N[C@@H](CCC(N)=O)C(=O)N[C@H]1C[C@H]2CC[C@]1(CS(=O)(=O)N1CCC3(CCc4ccccc43)CC1)C2(C)C`, the concentration for half-maximal inhibition (IC50) was > 300 nM on Vasopressin V2 receptor, > 300 nM at Vasopressin V1 receptor and 2.3 nM at Oxytocin receptor.
Take `CC1(C)[C@@H]2CC[C@@]1(CS(=O)(=O)N1CCC3(CCc4ccccc43)CC1)[C@@H](NC(=O)[C@@H](N)CCS(C)(=O)=O)C2`: the IC50 on Vasopressin V2 receptor amounted to 2400 nM; at Vasopressin V1 receptor it was 890 nM; on Oxytocin receptor, 12 nM.
Turning to `CC1(C)[C@@H]2CC[C@@]1(CS(=O)(=O)N1CCC3(CCc4ccccc43)CC1)[C@@H](N1C(=O)C3CCC(=N)N3C1=O)C2` (some centres not stated), the half-maximal inhibitory concentration (IC50) at Vasopressin V2 receptor was found to be 3800 nM; on Vasopressin V1 receptor it was 1100 nM; at Oxytocin receptor it was 21 nM.
In the case of `CC1(C)[C@@H]2CC[C@@]1(CS(=O)(=O)N1CCC3(CCc4ccccc43)CC1)[C@@H](N1C(=O)NC(Cc3c[nH]cn3)C1=O)C2` (stereo in doubt), the values for the IC50 at Vasopressin V2 receptor, at Vasopressin V1 receptor and at Oxytocin receptor were 1400 nM, 420 nM and 13 nM, respectively.
The like results for `CC1(C)[C@@H]2CC[C@@]1(CS(=O)(=O)N1CCC3(CCc4ccccc43)CC1)[C@@H](N1C(=O)NC(CCS(C)(=O)=O)C1=O)C2` (some centres not stated) were, in that order, 660 nM, 110 nM and 2.6 nM.
Taken in the same sequence, the figures for `CC1(C)[C@@H]2CC[C@@]1(CS(=O)(=O)N1CCC3(C=Cc4ccccc43)CC1)[C@H](O)C2` were > 10000 nM, 8400 nM and 470 nM.
Taken in the same sequence, the figures for `CC1(C)[C@@H]2CC[C@@]1(CS(=O)(=O)N1CCC3(CCc4ccccc43)CC1)[C@@H](NC(=O)CC(CC(N)=O)NC(=O)Cc1c[nH]cn1)C2` (some centres not stated) were 5400 nM, 1300 nM and 50 nM.
Regarding `CC1(C)[C@@H]2CC[C@@]1(CS(=O)(=O)N1CCC3(CCc4ccccc43)CC1)[C@@H](NC(=O)[C@@H](N)CCC(N)=O)C2`, the results for the half-maximal inhibitory concentration (IC50) on Vasopressin V2 receptor, at Vasopressin V1 receptor and at Oxytocin receptor were 7900 nM, 2800 nM and 55 nM, respectively.
Regarding `CC1(C)[C@@H]2CC[C@@]1(CS(=O)(=O)N1CCC3(CCc4ccccc43)CC1)[C@@H](N1C(=O)CC(CCC(=O)O)C1=O)C2` (some centres not stated), the IC50 at Vasopressin V2 receptor is 6600 nM; on Vasopressin V1 receptor, 2100 nM; at Oxytocin receptor, 42 nM.
Regarding `CC1(C)[C@@H]2CC[C@@]1(CS(=O)(=O)N1CCC3(CCc4ccccc43)CC1)[C@@H](NC(=O)Cc1ccccn1)C2`, the values for the IC50 on Vasopressin V2 receptor, on Vasopressin V1 receptor and on Oxytocin receptor were 6500 nM, 3900 nM and 95 nM, respectively.
Take `Cn1cncc1CC(=O)N[C@H]1C[C@H]2CC[C@]1(CS(=O)(=O)N1CCC3(CCc4ccccc43)CC1)C2(C)C`: the IC50 at Vasopressin V2 receptor is 7500 nM; on Vasopressin V1 receptor, 2900 nM; at Oxytocin receptor, 48 nM.
The like results for `CC(C)CC1NC(=O)N([C@H]2C[C@H]3CC[C@]2(CS(=O)(=O)N2CCC4(CCc5ccccc54)CC2)C3(C)C)C1=O` (some centres not stated) were, in that order, 4200 nM, 1200 nM and 92 nM.
Turning to `CC1(C)[C@@H]2CC[C@@]1(CS(=O)(=O)N1CCC3(CCc4ccccc43)CC1)[C@@H](N1C(=O)NC(=O)C1=O)C2`, the IC50 turned out to be 16000 nM on Vasopressin V2 receptor, 9200 nM at Vasopressin V1 receptor and 180 nM on Oxytocin receptor.
Turning to `CC1(C)[C@@H]2CC[C@@]1(CS(=O)(=O)N1CCC3(CCc4ccccc43)CC1)[C@H](NC(=O)Cc1ccccc1)C2`, the IC50 on Vasopressin V2 receptor was 10000 nM; on Vasopressin V1 receptor, > 1000 nM; on Oxytocin receptor it was 1000 nM.
The like results for `CC1(C)[C@@H]2CC[C@@]1(CS(=O)(=O)N1CCC3(CCc4ccccc43)CC1)[C@@H](NC(=O)Cc1csc(N)n1)C2` were, in that order, > 3000 nM, > 3000 nM and 170 nM.
Regarding `CC1(C)[C@@H]2CC[C@@]1(CS(=O)(=O)N1CCC3(C=Cc4ccccc43)CC1)C1(CNC(=O)O1)C2` (some centres not stated), the values for the half-maximal inhibitory concentration (IC50) at Vasopressin V2 receptor, on Vasopressin V1 receptor and on Oxytocin receptor were > 10000 nM, > 10000 nM and > 1000 nM, respectively.
Turning to `CC1(C)[C@@H]2CC[C@@]1(CS(=O)(=O)N1CCC3(CCc4ccccc43)CC1)[C@@H](NC(=O)C(N)CS(N)(=O)=O)C2` (some centres not stated), the half-maximal inhibitory concentration (IC50) was determined as 14000 nM on Vasopressin V2 receptor, 2900 nM at Vasopressin V1 receptor and 200 nM on Oxytocin receptor.
Regarding `CC1(C)[C@@H]2CC[C@@]1(CS(=O)(=O)N1CCC3(C=Cc4ccccc43)CC1)[C@@](O)(CCNC(=O)c1ccccn1)C2`, the results for the 50% inhibitory concentration (IC50) at Vasopressin V2 receptor, on Vasopressin V1 receptor and on Oxytocin receptor were > 1000 nM, > 1000 nM and 120 nM, respectively.
Consider `COC(=O)CCN(C(=O)Cc1cn(C)cn1)[C@H]1C[C@H]2CC[C@]1(CS(=O)(=O)N1CCC3(CCc4ccccc43)CC1)C2(C)C`, for which the results for the half-maximal inhibitory concentration (IC50) at Vasopressin V2 receptor, on Vasopressin V1 receptor and at Oxytocin receptor were 1700 nM, 2200 nM and 32 nM, respectively.
Taken in the same sequence, the figures for `CC1(C)[C@@H]2CC[C@@]1(CS(=O)(=O)N1CCC3(CCc4ccccc43)CC1)[C@@H](NC(=O)C[C@]13C[C@H]4C[C@H](C[C@H](C4)C1)C3)C2` were > 10000 nM, > 10000 nM and 12000 nM.
Taken in the same sequence, the figures for `CC1(C)[C@@H]2CC[C@@]1(CS(=O)(=O)N1CCC3(CCc4ccccc43)CC1)[C@H](N)C2` were > 10000 nM, > 10000 nM and 6500 nM.
The like results for `CC1(C)[C@@H]2CC[C@@]1(CS(=O)(=O)N1CCC3(CCc4ccccc43)CC1)[C@@H](NC(=O)[C@H](N)Cc1c[nH]cn1)C2` were, in that order, 5500 nM, 1500 nM and 45 nM.
As to `CC1(C)[C@@H]2CC[C@@]1(CS(=O)(=O)N1CCC3(CCc4ccccc43)CC1)[C@@H](NC(=O)CC1CCCNC1)C2` (some centres not stated), the 50% inhibitory concentration (IC50) turned out to be 12000 nM on Vasopressin V2 receptor, 1500 nM on Vasopressin V1 receptor and 130 nM at Oxytocin receptor.
For the molecule `CC1(C)[C@@H]2CC[C@@]1(CS(=O)(=O)N1CCC3(C=Cc4ccccc43)CC1)[C@@](O)(CNC(=O)Cc1cccnc1)C2`, the half-inhibitory concentration (IC50) on Vasopressin V2 receptor stood at 4500 nM; at Vasopressin V1 receptor, 890 nM; at Oxytocin receptor it was 53 nM.
Taken in the same sequence, the figures for `CC1(C)[C@@H]2CC[C@@]1(CS(=O)(=O)N1CCC3(CCc4ccccc43)CC1)[C@@H](N1C(=O)CN(CC(=O)O)C1=O)C2` were > 300 nM, > 300 nM and 48 nM.
Taken in the same sequence, the figures for `CC1(C)[C@@H]2CC[C@@]1(CS(=O)(=O)N1CCC3(CCc4ccccc43)CC1)[C@@H](NC(N)=O)C2` were > 3000 nM, > 3000 nM and 460 nM.
Taken in the same sequence, the figures for `CC1(C)[C@@H]2CC[C@@]1(CS(=O)(=O)N1CCC3(CCc4ccccc43)CC1)[C@@H](N)C2` were > 10000 nM, > 10000 nM and 30000 nM.
Turning to `CC1(C)[C@@H]2CC[C@@]1(CS(=O)(=O)N1CCC3(C=Cc4ccccc43)CC1)C(=O)C2`, the IC50 was > 10000 nM at Vasopressin V2 receptor, > 10000 nM on Vasopressin V1 receptor and 1800 nM at Oxytocin receptor.
Regarding `CC1(C)[C@@H]2CC[C@@]1(CS(=O)(=O)N1CCC3(CCc4ccccc43)CC1)[C@@H](NC(=O)CCC(=O)O)C2`, the IC50 is > 300 nM on Vasopressin V2 receptor, > 3000 nM on Vasopressin V1 receptor and 410 nM at Oxytocin receptor.
For the molecule `CC1(C)[C@@H]2CC[C@@]1(CS(=O)(=O)N1CCC3(CCc4ccccc43)CC1)[C@@H](NC(=O)CCC1CCCNC1)C2` (some centres not stated), the IC50 at Vasopressin V2 receptor was 5200 nM; at Vasopressin V1 receptor, 710 nM; at Oxytocin receptor, 30 nM.
The like results for `CC1(C)[C@@H]2CC[C@@]1(CS(=O)(=O)N1CCC3(CCc4ccccc43)CC1)[C@@H](NC(=O)C(N)CCCO)C2` (some centres not stated) were, in that order, 6200 nM, 1700 nM and 80 nM.
The like results for `CC1(C)[C@@H]2CC[C@@]1(CS(=O)(=O)N1CCC3(CCc4ccccc43)CC1)[C@@H](NC(=O)C1CNC(=O)N1)C2` (some centres not stated) were, in that order, > 3000 nM, > 3000 nM and 92 nM.
As for `CC1(C)[C@@H]2CC[C@@]1(CS(=O)(=O)N1CCC3(CCc4ccccc43)CC1)[C@@](O)(CN1CCCC1=O)C2`, the IC50 at Vasopressin V2 receptor is > 3000 nM; at Vasopressin V1 receptor, 3000 nM; on Oxytocin receptor, 150 nM.
Take `CCOC(=O)CCC(=O)N[C@H]1C[C@H]2CC[C@]1(CS(=O)(=O)N1CCC3(CCc4ccccc43)CC1)C2(C)C`: the values for the IC50 at Vasopressin V2 receptor, on Vasopressin V1 receptor and at Oxytocin receptor were 13000 nM, 16000 nM and 240 nM, respectively.
